Measurements from ChEMBL document CHEMBL3769357, “Phosphoramidate protides of five flavones and their antiproliferative activity against HepG2 and L-O2 cell lines” (Eur J Med Chem, 2016).

Experiments:
[1] = test system: HepG2; test: Selectivity index, ratio of IC50 for human LO2 cells to human HepG2 cells
[2] = test system: HepG2; test: Induction of apoptosis in human HepG2 cells assessed as viable cells at IC50 after 4 hrs by annexin V-FITC/propidium iodide staining-based flow cytometry (reference value: 98.6%); format: functional
[3] = test system: HepG2; test: Induction of apoptosis in human HepG2 cells assessed as late apoptotic cells at IC50 after 4 hrs by annexin V-FITC/propidium iodide staining-based flow cytometry (reference value: 0.53%); format: functional
[4] = test system: HepG2; test: Induction of apoptosis in human HepG2 cells assessed as nectrotic cells at IC50 after 4 hrs by annexin V-FITC/propidium iodide staining-based flow cytometry (reference value: 0.46%); format: functional
[5] = test system: HepG2; test: Induction of apoptosis in human HepG2 cells assessed as early apoptotic cells at IC50 after 4 hrs by annexin V-FITC/propidium iodide staining-based flow cytometry (reference value: 0.41%); format: functional
[6] = test system: HepG2; test: Induction of apoptosis in human HepG2 cells assessed as late apoptotic cells at IC50 after 24 hrs by annexin V-FITC/propidium iodide staining-based flow cytometry (reference value: 1.77%); format: functional
[7] = test system: HepG2; test: Induction of cell cycle arrest in human HepG2 cells assessed as accumulation at S phase at IC50 after 24 hrs by propidium iodide staining-based flow cytometry (reference value: 16.1%); format: functional
[8] = test system: HepG2; test: Induction of cell cycle arrest in human HepG2 cells assessed as accumulation at G2/M phase at IC50 after 24 hrs by propidium iodide staining-based flow cytometry (reference value: 16.4%); format: functional
[9] = test system: HepG2; test: Induction of apoptosis in human HepG2 cells assessed as nectrotic cells at IC50 after 24 hrs by annexin V-FITC/propidium iodide staining-based flow cytometry (reference value: 6.70%); format: functional
[10] = test system: HepG2; test: Antiproliferative activity against human HepG2 cells after 48 hrs by MTT assay; format: functional, cell-based; details: HepG2, 48 h
Procedure, shortened: (§1)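 After 48 h, MTT (5 mg/mL in PBS) added, 4 h at 37 °C, DMSO added, absorbance read at 570 nm. IC50 is the 50% growth-inhibition concentration, mean of three independent experiments.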

[11] = test system: HepG2; test: Induction of apoptosis in human HepG2 cells assessed as early apoptotic cells at IC50 after 24 hrs by annexin V-FITC/propidium iodide staining-based flow cytometry (reference value: 0.41%)
[12] = test system: HepG2; test: Induction of apoptosis in human HepG2 cells assessed as viable cells at IC50 after 24 hrs by annexin V-FITC/propidium iodide staining-based flow cytometry (reference value: 90.5%); format: functional
[13] = Cytotoxicity against human LO2 cells after 48 hrs by MTT assay; format: cell-based; details: L02, 48 h; procedure, shortened: as §1
[14] = test system: HepG2; test: Induction of cell cycle arrest in human HepG2 cells assessed as accumulation at G0/G1 phase at IC50 after 24 hrs by propidium iodide staining-based flow cytometry (reference value: 67.5%); format: functional
[15] = test system: T-24; test: Induction of cell cycle arrest in human T24 cells assessed as accumulation at G2/M phase at 160 uM after 24 hrs by propidium iodide staining-based flow cytometry (reference value: 14.45%); format: functional
[16] = test system: BGC-823; test: Induction of apoptosis in human BGC823 cells at 80 uM after 24 hrs by annexin V-FITC/propidium iodide staining-based flow cytometry (reference value: 1.5%); format: functional
[17] = test system: LN-229; test: Induction of cell cycle arrest in human LNT229 cells assessed as accumulation at G2/M phase at 100 uM after 24 hrs by propidium iodide staining-based flow cytometry (reference value: 34%); format: functional

IC50 [10] [µM]	SMILES	Ratio IC50 [1]	Activity [2] [%]	Activity [3] [%]	Activity [4] [%]	Activity [5] [%]	Activity [6] [%]	Activity [7] [%]	Activity [8] [%]	Activity [9] [%]	Activity [11] [%]	Activity [12] [%]	IC50 [13] [µM]	Activity [14] [%]	Activity [15] [%]	Activity [16] [%]	Activity [17] [%]
9	COC(=O)[C@H](C)NP(=O)(Oc1ccccc1)Oc1cc(OC(C)=O)c2c(=O)cc(-c3ccc(OC(C)=O)cc3)oc2c1 (some centres undefined)	2.467	89.02	6.95	3.58	0.45	3.4	16.4	72.6	9.88	1.31	85.42	22.2	11	–	–	–
70.2	O=c1cc(-c2ccc(O)cc2)oc2cc(O)cc(O)c12 [APIGENIN]	>1.425	–	–	–	–	–	–	–	–	–	–	> 100	–	37.94	–	–
> 100	O=c1c(-c2ccc(O)cc2)coc2cc(O)ccc12 [DAIDZEIN]	–	–	–	–	–	–	–	–	–	–	–	> 100	–	–	32.5	–
> 100	O=c1c(-c2ccc(O)cc2)coc2cc(O)cc(O)c12 [GENISTEIN]	–	–	–	–	–	–	–	–	–	–	–	> 100	–	–	–	58
